Bioassay records deposited in PubChem BioAssay by Broad Institute.
Pf Dd2 inh = P. falciparum Dd2 growth inhibitors, primary screen, SYBR Green fluorescence, single dose replicates; 72 h; hits give low values; activity change, % at 10 µM; AID 1159554, 2015; actives 2.3% (n = 94,000); in the data active means activity change below about -80%; inconclusive means no clear call, values can overlap the other calls
IDH1 R132H inh = inhibitors of IDH1 R132H reductase, primary screen, biochemical, plate reader, single point; Isocitrate dehydrogenase [NADP] cytoplasmic (Homo sapiens), O75874; diaphorase/resazurin fluorescence, 60 min; inhibition, % at 10 µM; actives 0.18% (n = 70,000); AID 624101, 2012; in the data active means inhibition above about 34%; inconclusive means no clear call, values can overlap the other calls; inactive means below about 11%
Target sequence (O75874 whole entry R132H): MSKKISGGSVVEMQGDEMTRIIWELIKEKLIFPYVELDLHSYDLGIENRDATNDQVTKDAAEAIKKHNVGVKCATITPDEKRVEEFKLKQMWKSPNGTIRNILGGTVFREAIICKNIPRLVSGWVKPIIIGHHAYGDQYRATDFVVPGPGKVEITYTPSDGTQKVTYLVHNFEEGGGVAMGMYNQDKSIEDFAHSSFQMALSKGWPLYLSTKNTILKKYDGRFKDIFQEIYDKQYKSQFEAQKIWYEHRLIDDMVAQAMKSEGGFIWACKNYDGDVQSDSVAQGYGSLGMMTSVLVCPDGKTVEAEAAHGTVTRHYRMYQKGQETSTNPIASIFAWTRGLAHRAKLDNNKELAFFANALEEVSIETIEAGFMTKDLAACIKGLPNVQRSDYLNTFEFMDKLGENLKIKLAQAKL
GASC1 inh = inhibitors of GASC-1 (KDM4C) histone demethylase, primary screen, biochemical, single concentration HTS; AID 720574, 2013; GST-KDM4C 2-372, H3K9me3 peptide, LANCE TR-FRET; actives 0.15% (n = 96,000); Lysine-specific demethylase 4C (Homo sapiens), Q9H3R0; inhibition, % at 12.5 µM;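 active means mean replicate inhibition above about 25%, with at least 55% of replicates also reaching it, limit read from the data, passing the limit was not always enough; inconclusive means only one of those two conditions met; inactive means neither condition met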
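System: N-terminal GST-fused human GASC-1 (KDM4C) fragment, residues 2-372 / Amount: 10 nM GST-KDM4C in enzyme reaction / Also added: H3K9me3 peptide with Fe(II)/2OG / Times: 30 min demethylation and 1 h detection at room temperature / Signal: LANCE TR-FRET / Read-out basis: Fall in 671/618 emission ratio as inhibition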
T cruzi growth-1 = T. cruzi intracellular proliferation inhibitors, primary screen, cell-based, beta-gal Tulahuen parasites, NIH3T3 host, luminescence; T. cruzi beta-gal in NIH3T3, GalScreen luminescence, 90 h; inhibition, % at 8.34 µM; actives 5.9% (n = 77,000); AID 624255, 2012;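 active means mean inhibition above about 93%, with at least 55% of replicates each passing it, limit read from the data, passing the limit was not always enough; inconclusive means only one of those two conditions holds; inactive means neither condition holds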
T cruzi growth-2 = T. cruzi intracellular proliferation inhibitors, confirmation, cell-based, NIH3T3 host, beta-gal parasite, luminescence, cherry-pick. actives 72% (n = 5,600). shares compounds with T cruzi growth-1. T. cruzi beta-gal in NIH3T3, GalScreen luminescence, 90 h. AID 651739, 2012. inhibition, % at 8.35 µM;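 active means mean replicate inhibition above about 95% and at least 55% of replicates individually reaching it, limit read from the data; inconclusive means only one of the two criteria is met; inactive means neither criterion is met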
T cruzi growth-3 = inhibitors of intracellular T. cruzi replication, confirmation, NIH3T3 host cells, beta-gal parasites, cherry-pick, set 2. actives 21% (n = 5,600). inhibition, % at 2.09 µM. T. cruzi beta-gal in NIH3T3, GalScreen luminescence, 90 h. shares compounds with T cruzi growth-1;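 active means mean inhibition above about 95%, with at least 55% of replicates also reaching it, limit read from the data; inconclusive means meets just one of the two conditions; inactive means meets neither condition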
3T3 cytotox = cytotoxicity in mouse NIH/3T3 fibroblasts, confirmation, cytotoxicity control for T. cruzi proliferation inhibitor project, cell-based, cherry-pick, single point; shares compounds with T cruzi growth-1; actives 14% (n = 5,600); cytotoxicity (signal decrease), % at 8.35 µM; NIH/3T3 viability, CellTiter-Glo ATP luminescence, 90 h;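 active means mean signal decrease across replicates above about 35% based on untreated-well scatter, with enough replicates individually passing, limit read from the data; inconclusive means no rule stated though some were filed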
3T3 cytotox 2 = NIH/3T3 fibroblast cytotoxicity, confirmation, cytotoxicity control, cell-based, cherry-pick, single point, set 2. shares compounds with T cruzi growth-1. actives 56% (n = 5,600). NIH/3T3 viability, CellTiter-Glo ATP luminescence, 90 h. inhibition, % at 24.9 µM;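 active means mean loss of cell viability signal at or above a set limit, and enough replicates individually reaching it; inconclusive means meets only the mean limit or only the replicate share; inactive means meets neither condition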
Numbers stand for hits. Most compounds without a hit are left out; they make up all but 5.9% or so of the library.

For C[C@H](CO)N1C[C@H](C)[C@@H](CN(C)S(=O)(=O)c2ccc(Cl)cc2)OCCCC[C@H](C)Oc2ccc(NC(=O)c3ccccc3)cc2C1=O the results were Pf Dd2 inh inactive, GASC1 inh inactive and T cruzi growth-1 inactive.
For C[C@H](O)C#Cc1ccc([C@H]2[C@H]3CN(C(=O)c4cccc(F)c4)CCCCN3[C@H]2CO)cc1 the results were Pf Dd2 inh inactive, GASC1 inh inactive, T cruzi growth-1 102.4, T cruzi growth-2 inconclusive, T cruzi growth-3 inactive, 3T3 cytotox inactive and 3T3 cytotox 2 28.2.
Screening C[C@@H]1CN([C@@H](C)CO)C(=O)c2cc(NC(=O)c3ccncc3)ccc2O[C@H]1CN(C)Cc1ccc(C(F)(F)F)cc1 returned Pf Dd2 inh inactive, GASC1 inh inactive, T cruzi growth-1 99.8, T cruzi growth-2 inactive, T cruzi growth-3 inactive, 3T3 cytotox inactive and 3T3 cytotox 2 inactive.
`COc1ccc(S(=O)(=O)N(CC(=O)O)C2CCCCC2)cc1Cl` gave IDH1 R132H inh inactive.
C[C@@H]1CCCCO[C@H](CN(C)C(=O)NC2CCCCC2)[C@@H](C)CN([C@H](C)CO)C(=O)c2cc(NC(=O)Nc3ccc(C(F)(F)F)cc3)ccc2O1 was read as Pf Dd2 inh inactive, GASC1 inh inactive and T cruzi growth-1 inactive.
Screening CC(C)CC#Cc1ccc2c(c1)O[C@H](CN(C)C(=O)Cc1ccccc1)[C@@H](C)CN([C@H](C)CO)S2(=O)=O returned Pf Dd2 inh inactive, IDH1 R132H inh inactive, GASC1 inh inactive, T cruzi growth-1 125, T cruzi growth-2 98, T cruzi growth-3 inconclusive, 3T3 cytotox inactive and 3T3 cytotox 2 105.
`COc1ccccc1-c1ccc2c(c1)O[C@@H](CN(C)S(=O)(=O)c1ccc(C)cc1)[C@H](C)CN([C@H](C)CO)S2(=O)=O` gave Pf Dd2 inh -83.8, IDH1 R132H inh inactive, GASC1 inh inactive, T cruzi growth-1 127.0, T cruzi growth-2 104.9, T cruzi growth-3 103.5, 3T3 cytotox inactive and 3T3 cytotox 2 45.0.
CCCC#Cc1ccc2c(c1)O[C@@H](CN(C)Cc1cccnc1)[C@H](C)CN([C@H](C)CO)S2(=O)=O was read as Pf Dd2 inh inactive, IDH1 R132H inh inactive, GASC1 inh inactive, T cruzi growth-1 119, T cruzi growth-2 97, T cruzi growth-3 96, 3T3 cytotox 45 and 3T3 cytotox 2 105.
`O=C(C1CC1)N1CC(=O)N2[C@@H](CO)[C@H](c3ccc(C#CCc4ccccc4)cc3)[C@@H]2C1` gave Pf Dd2 inh inactive and GASC1 inh inactive.
`COc1ccccc1C#Cc1ccc([C@H]2[C@H]3CN(S(C)(=O)=O)CCCCN3[C@H]2CO)cc1` gave Pf Dd2 inh inactive, GASC1 inh inactive and T cruzi growth-1 inactive.
For CC(C)CC#Cc1ccc2c(c1)O[C@@H](CN(C)C(=O)Cc1cccnc1)[C@@H](C)CN([C@@H](C)CO)S2(=O)=O the results were Pf Dd2 inh inactive, IDH1 R132H inh inactive and GASC1 inh inactive.
`C[C@@H]1CCCCO[C@H](CN(C)C(=O)Nc2ccc(F)cc2)[C@H](C)CN([C@@H](C)CO)C(=O)c2cc(NC(=O)Cc3ccccc3)ccc2O1` gave Pf Dd2 inh -82, IDH1 R132H inh inactive, GASC1 inh inactive, T cruzi growth-1 103, T cruzi growth-2 104, T cruzi growth-3 inactive, 3T3 cytotox inactive and 3T3 cytotox 2 inactive.
For CC(C)NC(=O)Nc1ccc2c(c1)C(=O)N([C@H](C)CO)C[C@H](C)[C@H](CN(C)S(=O)(=O)c1ccc(Cl)cc1)OCCCC[C@@H](C)O2 the results were Pf Dd2 inh inactive, IDH1 R132H inh inactive, GASC1 inh inactive and T cruzi growth-1 inactive.
For Cc1ccc(S(=O)(=O)N2CC[C@@H]3[C@@H](CO)Nc4ccc(C#Cc5ccccc5F)cc4[C@@H]32)cc1 the results were Pf Dd2 inh inactive, GASC1 inh inactive, T cruzi growth-1 102, T cruzi growth-2 97, T cruzi growth-3 102, 3T3 cytotox inactive and 3T3 cytotox 2 inactive.
For Cc1c(NC(=O)c2ncn[nH]2)cccc1-c1nc2cc(Cl)ccc2o1 the results were IDH1 R132H inh inactive.
